Experimental data from ChEMBL document CHEMBL5331127, “Discovery of ARD-2051 as a Potent and Orally Efficacious Proteolysis Targeting Chimera (PROTAC) Degrader of Androgen Receptor for the Treatment of Advanced Prostate Cancer” (J Med Chem, 2023).

Key:
[1] = target: T1, Androgen receptor (Homo sapiens) (UniProt P10275); test: Induction of androgen receptor degradation in human VCaP cells at 0.1 uM after 24 hrs by Western blotting analysis relative to control; format: cell-based
T1 sequence (whole entry): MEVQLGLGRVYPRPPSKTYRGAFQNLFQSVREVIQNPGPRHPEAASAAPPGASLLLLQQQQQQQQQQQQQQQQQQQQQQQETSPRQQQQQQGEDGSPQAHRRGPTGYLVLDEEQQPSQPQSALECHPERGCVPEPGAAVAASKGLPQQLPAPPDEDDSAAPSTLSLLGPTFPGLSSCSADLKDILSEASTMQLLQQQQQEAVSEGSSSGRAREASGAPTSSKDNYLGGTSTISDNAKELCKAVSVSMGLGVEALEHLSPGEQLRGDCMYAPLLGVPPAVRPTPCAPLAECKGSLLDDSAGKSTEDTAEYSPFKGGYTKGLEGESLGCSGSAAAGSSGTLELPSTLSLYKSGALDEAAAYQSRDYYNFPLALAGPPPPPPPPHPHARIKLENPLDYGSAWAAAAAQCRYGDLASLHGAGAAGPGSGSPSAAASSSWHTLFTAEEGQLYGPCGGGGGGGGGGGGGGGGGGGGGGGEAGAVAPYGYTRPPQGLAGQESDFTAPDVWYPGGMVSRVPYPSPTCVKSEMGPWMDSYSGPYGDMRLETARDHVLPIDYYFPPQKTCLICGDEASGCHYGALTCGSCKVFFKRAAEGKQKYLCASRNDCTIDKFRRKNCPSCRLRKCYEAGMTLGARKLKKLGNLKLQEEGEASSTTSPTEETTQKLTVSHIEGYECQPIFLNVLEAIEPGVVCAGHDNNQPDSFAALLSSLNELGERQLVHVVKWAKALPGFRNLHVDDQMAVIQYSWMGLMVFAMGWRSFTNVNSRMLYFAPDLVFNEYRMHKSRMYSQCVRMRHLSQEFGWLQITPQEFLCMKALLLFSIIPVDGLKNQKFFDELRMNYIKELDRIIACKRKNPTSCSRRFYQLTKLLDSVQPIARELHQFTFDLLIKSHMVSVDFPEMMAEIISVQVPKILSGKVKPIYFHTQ
Outline: (§1)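 VCaP cells treated for 24 h at 10, 100 or 1000 nM. AR protein measured by Western blotting.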

[2] = target: T1, Androgen receptor (Homo sapiens); test: Induction of androgen receptor degradation in human VCaP cells at 0.01 uM after 24 hrs by Western blotting analysis relative to control; format: cell-based; outline: as §1
[3] = target: T1, Androgen receptor (Homo sapiens); test: Induction of androgen receptor degradation in human VCaP cells at 1 uM after 24 hrs by Western blotting analysis relative to control; format: cell-based; outline: as §1
[4] = Drug concentration in ICR mouse plasma at 10 mg/kg, po measured after 6 hrs; format: ADME, organism-based
Outline: (§2)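 Mice given a single 10 mg/kg dose by oral gavage, 3 mice per time point. Plasma drug levels measured at 1, 3, 6 and 24 h; mean ± SD reported.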

[5] = Drug concentration in ICR mouse plasma at 10 mg/kg, po measured after 3 hrs; format: ADME, organism-based; outline: as §2
[6] = Drug concentration in ICR mouse plasma at 10 mg/kg, po measured after 1 hr; format: ADME, organism-based; outline: as §2

SMILES | Activity [1] | Activity [2] | Activity [3] | concentration at 6 h [4] | concentration at 3 h [5] | concentration at 1 h [6]
N#Cc1ccc(N2CCC3(CCN(c4ccc(C(=O)N5CCC6(C5)CN(C5CCN(c7ccc8c(c7)C(=O)N(C7CCC(=O)NC7=O)C8=O)CC5)C6)cc4)CC3)C2)cc1Cl (stereo not drawn) | 60% | 20% | 82% |  |  | 
C[C@H]1CC2(CCN(c3ccc(C(=O)N4CCN(CC5CCN(c6ccc7c(c6)C(=O)N(C6CCC(=O)NC6=O)C7=O)CC5)CC4)cc3)CC2)CN1c1ccc(C#N)c(Cl)c1 (stereo partly drawn) | > 95% | > 90% | > 95% |  |  | 
N#Cc1ccc(N2CCC3(CCN(C(=O)c4ccc(N5CCN(C6CCN(c7ccc8c(c7)C(=O)N(C7CCC(=O)NC7=O)C8=O)CC6)CC5)cc4)CC3)C2)cc1Cl (stereo not drawn) | 43% | < 5% | 56% |  |  | 
C[C@H]1CC2(CCN(c3ccc(C(=O)N4CCN(CC5CN(c6ccc7c(c6)C(=O)N(C6CCC(=O)NC6=O)C7=O)C5)CC4)cc3)CC2)CN1c1ccc(C#N)c(Cl)c1 (stereo partly drawn) | > 95% | > 90% | > 95% |  |  | 
C[C@@H]1CC2(CCN(c3ccc(C(=O)N4CCN(C5CN(c6ccc7c(c6)C(=O)N(C6CCC(=O)NC6=O)C7=O)C5)CC4)cc3)CC2)CN1c1ccc(C#N)c(Cl)c1 (stereo partly drawn) | 93% | 66% | > 95% |  |  | 
C[C@H]1CC2(CCN(c3ccc(C(=O)N4C[C@H]5C[C@@H]4CN5C4CN(c5ccc6c(c5)C(=O)N(C5CCC(=O)NC5=O)C6=O)C4)cc3)CC2)CN1c1ccc(C#N)c(Cl)c1 (stereo partly drawn) | 93% | 54% | 95% |  |  | 
C[C@H]1CC2(CCN(c3ccc(C(=O)N4CC5(C4)CN(c4ccc6c(c4)C(=O)N(C4CCC(=O)NC4=O)C6=O)C5)cc3)CC2)CN1c1ccc(C#N)c(Cl)c1 (stereo partly drawn) | > 95% | 79% | > 95% |  |  | 
N#Cc1ccc(N2CCC3(CCN(c4ccc(C(=O)N5CCN(CC6CN(c7ccc8c(c7)C(=O)N(C7CCC(=O)NC7=O)C8=O)C6)CC5)cc4)CC3)C2)cc1Cl (stereo not drawn) | 81% | 30% | 85% |  |  | 
C[C@H]1N(c2ccc(C#N)c(Cl)c2)CCC12CCN(c1ccc(C(=O)N3CCN(C4CN(c5ccc6c(c5)C(=O)N(C5CCC(=O)NC5=O)C6=O)C4)CC3)cc1)CC2 (stereo partly drawn) | 68% | 46% | 91% |  |  | 
N#Cc1ccc(N2CCC3(CCN(c4ccc(C(=O)N5CC6(C5)CN(C5CN(c7ccc8c(c7)C(=O)N(C7CCC(=O)NC7=O)C8=O)C5)C6)cc4)CC3)C2)cc1Cl (stereo not drawn) | 62% | 22% | 81% |  |  | 
C[C@H]1CC2(CCN(c3ccc(C(=O)N4CCN(C5(C#N)CN(c6ccc7c(c6)C(=O)N(C6CCC(=O)NC6=O)C7=O)C5)CC4)cc3)CC2)CN1c1ccc(C#N)c(Cl)c1 (stereo partly drawn) | 93% | 81% | 88% |  |  | 
N#Cc1ccc(N2CCC3(CCN(c4ccc(C(=O)N5CC6(C5)CN(C5CCN(c7ccc8c(c7)C(=O)N(C7CCC(=O)NC7=O)C8=O)CC5)C6)cc4)CC3)C2)cc1Cl (stereo not drawn) | 46% | < 5% | 73% |  |  | 
N#Cc1ccc(N2CCC3(CCN(c4ccc(C(=O)N5CCCN(C6CCN(c7ccc8c(c7)C(=O)N(C7CCC(=O)NC7=O)C8=O)CC6)CC5)cc4)CC3)C2)cc1Cl (stereo not drawn) | 80% | 45% | 92% |  |  | 
N#Cc1ccc(N2CCC3(CCN(c4ccc(C(=O)N5CCC(N6CCN(c7ccc8c(c7)C(=O)N(C7CCC(=O)NC7=O)C8=O)CC6)CC5)cc4)CC3)C2)cc1Cl (stereo not drawn) | 20% | 37% | > 95% |  |  | 
N#Cc1ccc(N2CCC3(CCN(c4ccc(C(=O)N5CCCN(C6CN(c7ccc8c(c7)C(=O)N(C7CCC(=O)NC7=O)C8=O)C6)CC5)cc4)CC3)C2)cc1Cl (stereo not drawn) | 70% | 39% | 87% |  |  | 
C[C@H]1CC2(CCN(c3ccc(C(=O)N4C[C@@H]5C[C@H]4CN5C4CN(c5ccc6c(c5)C(=O)N(C5CCC(=O)NC5=O)C6=O)C4)cc3)CC2)CN1c1ccc(C#N)c(Cl)c1 (stereo partly drawn) | > 95% | > 90% | > 95% |  |  | 

SMILES | Activity [1] | Activity [2] | Activity [3] | concentration at 6 h [4] | concentration at 3 h [5] | concentration at 1 h [6]
N#Cc1ccc(N2CCC3(CCN(C(=O)c4ccc(C(=O)N5CCN(CC6CCN(c7ccc8c(c7)C(=O)N(C7CCC(=O)NC7=O)C8=O)CC6)CC5)cc4)CC3)C2)cc1Cl (stereo not drawn) | < 5% | < 5% | 33% |  |  | 
C[C@H]1CC2(CCN(c3ccc(C(=O)N4CCN(C5CN(c6ccc7c(c6)C(=O)N(C6CCC(=O)NC6=O)C7=O)C5)CC4)cc3)CC2)CN1c1cnc(C#N)c(C(F)(F)F)c1 (stereo partly drawn) | > 95% | > 90% | > 95% | 451 ng/mL | 678 ng/mL | 571 ng/mL
C[C@H]1CC2(CCN(c3ccc(C(=O)N4CCN(C5CCN(c6ccc7c(c6)C(=O)N(C6CCC(=O)NC6=O)C7=O)CC5)CC4)cc3)CC2)CN1c1ccc(C#N)c(Cl)c1 (stereo partly drawn) | > 95% | > 90% | > 95% | 104 ng/mL | 208 ng/mL | 238 ng/mL
N#Cc1ccc(N2CCC3(CCN(c4ccc(C(=O)N5CC6CC(C5)CN(C5CCN(c7ccc8c(c7)C(=O)N(C7CCC(=O)NC7=O)C8=O)CC5)C6)cc4)CC3)C2)cc1Cl (stereo not drawn) | 80% | 23% | 90% |  |  | 
N#Cc1ccc(N2CCC3(CCN(c4ccc(C(=O)N5CCN(C6CCN(c7ccc8c(c7)C(=O)N(C7CCC(=O)NC7=O)C8=O)CC6)CC5)cc4)CC3)C2)cc1Cl (stereo not drawn) | 74% | 24% | 95% |  |  | 
C[C@H]1CC2(CCN(c3ccc(C(=O)N4CCC(N5CCN(c6ccc7c(c6)C(=O)N(C6CCC(=O)NC6=O)C7=O)CC5)CC4)cc3)CC2)CN1c1ccc(C#N)c(Cl)c1 (stereo partly drawn) | > 95% | 78% | > 95% |  |  | 
C[C@H]1CC2(CCN(c3ccc(C(=O)N4CCN(C5CN(c6ccc7c(c6)C(=O)N(C6CCC(=O)NC6=O)C7=O)C5)CC4)cc3)CC2)CN1c1ccc(C#N)c(F)c1 (stereo partly drawn) | > 95% | > 90% | > 95% | 91 ng/mL | 146 ng/mL | 134 ng/mL
C[C@H]1CC2(CCN(c3ccc(C(=O)N4CC(N5CCN(c6ccc7c(c6)C(=O)N(C6CCC(=O)NC6=O)C7=O)CC5)C4)cc3)CC2)CN1c1ccc(C#N)c(Cl)c1 (stereo partly drawn) | > 95% | > 90% | > 95% |  |  | 
C[C@H]1CC2(CCN(c3ccc(C(=O)N4CCC(C5CN(c6ccc7c(c6)C(=O)N(C6CCC(=O)NC6=O)C7=O)C5)CC4)cc3)CC2)CN1c1ccc(C#N)c(Cl)c1 (stereo partly drawn) | 64% | 12% | 92% |  |  | 
C[C@H]1CC2(CCN(c3ccc(C(=O)N4CCC(CN5CCN(c6ccc7c(c6)C(=O)N(C6CCC(=O)NC6=O)C7=O)CC5)CC4)cc3)CC2)CN1c1ccc(C#N)c(Cl)c1 (stereo partly drawn) | > 95% | 81% | > 95% |  |  | 
C[C@H]1CC2(CCN(c3ccc(C(=O)N4CCN(C5CN(c6ccc7c(c6)C(=O)N(C6CCC(=O)NC6=O)C7=O)C5)CC4)cc3)CC2)CN1c1ccc(C#N)c(C(F)F)c1 (stereo partly drawn) | > 95% | > 90% | > 95% |  |  | 
C[C@H]1CC2(CCN(c3ccc(C(=O)N4CCN(C5CN(c6ccc7c(c6)C(=O)N(C6CCC(=O)NC6=O)C7=O)C5)CC4)cc3)CC2)CN1c1ccc(C#N)c(C(F)(F)F)c1 (stereo partly drawn) | > 95% | > 90% | > 95% | 29 ng/mL | 56 ng/mL | 31 ng/mL
N#Cc1ccc(N2CCC3(CCN(c4ccc(C(=O)N5CCN(C6CN(c7ccc8c(c7)C(=O)N(C7CCC(=O)NC7=O)C8=O)C6)CC5)cc4)CC3)C2)cc1Cl (stereo not drawn) | > 95% | 78% | > 95% |  |  | 
N#Cc1ccc(N2CCC3(CCN(c4ccc(C(=O)N5CCCN(C6CCN(c7ccc8c(c7)C(=O)N(C7CCC(=O)NC7=O)C8=O)CC6)CCC5)cc4)CC3)C2)cc1Cl (stereo not drawn) | 54% | < 5% | 54% |  |  | 
C[C@@H]1N(c2ccc(C#N)c(Cl)c2)CCC12CCN(c1ccc(C(=O)N3CCN(C4CN(c5ccc6c(c5)C(=O)N(C5CCC(=O)NC5=O)C6=O)C4)CC3)cc1)CC2 (stereo partly drawn) | > 95% | 84% | > 95% |  |  | 
N#Cc1ccc(N2CCC3(CCN(c4ccc(C(=O)N5CCN(CC6CCN(c7ccc8c(c7)C(=O)N(C7CCC(=O)NC7=O)C8=O)CC6)CC5)cc4)CC3)C2)cc1Cl (stereo not drawn) | 80% | 24% | > 95% |  |  | 
